Source: ChEMBL document CHEMBL5226322, “Harnessing the Role of HDAC6 in Idiopathic Pulmonary Fibrosis: Design, Synthesis, Structural Analysis, and Biological Evaluation of Potent Inhibitors” (J Med Chem, 2021)
Active and inactive are the calls of the source. No cut-off for these calls is given here.

Experiments:
[1] = Metabolic stability in human liver microsome assessed as half life at 5 uM in presence of NADPH incubated up to 60 mins by HPLC analysis; type: ADME; settings: microsomes, 1 h
Heart [2] = assay: Cardiotoxicity in Langendorff-perfused Sprague-Dawley rat heart assessed as effect on QT interval time at 10 uM by ECG analysis (reference value: 76.2 +/-2.9 milliseconds); type: toxicity, tissue-based
NIH3T3 [3] = assay: Cytotoxicity in mouse NIH3T3 cells assessed as reduction in cell viability at 75 uM incubated for 24 hrs by neutral red uptake method based UV/visible spectrophotometer analysis; type: toxicity; settings: nih3t3, 24 h
Outline: (§1)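 NIH3T3 fibroblasts grown in DMEM with 10% FCS, L-glutamine/pen-strep and non-essential amino acids at 37 °C, 5% CO2. Monolayers exposed 24 h to compound diluted from a DMSO stock into medium. Neutral Red medium then added for 3 h at 37 °C. Dye extracted with acetic acid/ethanol desorb solution and absorbance read at 540 nm. Student's t-test, p<0.05.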

Heart [4] = assay: Cardiotoxicity in Langendorff-perfused Sprague-Dawley rat heart assessed as effect on HR at 1 uM by ECG analysis (reference value: 235.7 +/-8.3 bpm); type: toxicity, tissue-based
Heart [5] = assay: Cardiotoxicity in Langendorff-perfused Sprague-Dawley rat heart assessed as effect on QRS interval time at 0.01 uM by ECG analysis (reference value: 15.2 +/-0.2 milliseconds); type: toxicity, tissue-based
NIH3T3 [6] = assay: Cytotoxicity in mouse NIH3T3 cells assessed as reduction in cell viability at 5 uM incubated for 24 hrs by neutral red uptake method based UV/visible spectrophotometer analysis; type: toxicity; settings: nih3t3, 24 h; outline: as §1
Heart [7] = assay: Cardiotoxicity in Langendorff-perfused Sprague-Dawley rat heart assessed as effect on RR time at 0.1 uM by ECG analysis (reference value: 257.2 +/-8.1 milliseconds); type: toxicity, tissue-based
Heart [8] = assay: Cardiotoxicity in Langendorff-perfused Sprague-Dawley rat heart assessed as effect on QTc interval time at 10 uM by ECG analysis (reference value: 150.5 +/-5.5 milliseconds); type: toxicity, tissue-based
Heart [9] = assay: Cardiotoxicity in Langendorff-perfused Sprague-Dawley rat heart assessed as effect on QT interval time at 0.1 uM by ECG analysis (reference value: 76.2 +/-2.9 milliseconds); type: toxicity, tissue-based
Homo sapiens [10] = species: Homo sapiens; assay: Antifibrotic activity in TGF-beta1-induced human Lung parenchyma assessed as inhibition of HDAC6 mRNA expression at 4.1 uM incubated upto 7 days by qRT-PCR analysis; type: functional; settings: time <= 7.0 day
Outline: (§2)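 Human lung parenchyma pieces (2 mm³) cultured in DMEM with TGF-β1 (10 ng/mL) plus compound at 0.41 or 4.1 μM or vehicle (0.1% DMSO). Tissue collected on day 7, homogenized, total RNA purified, then qRT-PCR for HDAC6, collagen I, collagen III, αSMA and fibronectin. Relative expression by the 2^-Ct method; n=3, paired t test.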

Heart [11] = assay: Cardiotoxicity in Langendorff-perfused Sprague-Dawley rat heart assessed as effect on QT interval time at 0.01 uM by ECG analysis (reference value: 76.2 +/-2.9 milliseconds); type: toxicity, tissue-based
Homo sapiens [12] = species: Homo sapiens; assay: Antifibrotic activity in TGF-beta1-induced human Lung parenchyma assessed as inhibition of alpha-SMA mRNA expression at 4.1 uM incubated upto 7 days by qRT-PCR analysis; type: functional; settings: time <= 7.0 day; outline: as §2
[13] = Mutagenecity in Salmonella typhimurium TA100 in presence of S9 fraction at 1 to 75 uM incubated for 90 mins by Ames test; type: toxicity, subcellular; settings: salmonella enterica subsp. enterica serovar typhimurium, s9, 1.5 h, dose 1-75 µM
Heart [14] = assay: Cardiotoxicity in Langendorff-perfused Sprague-Dawley rat heart assessed as effect on QTc interval time at 1 uM by ECG analysis (reference value: 150.5 +/-5.5 milliseconds); type: toxicity, tissue-based
Homo sapiens [15] = species: Homo sapiens; assay: Antifibrotic activity in TGF-beta1-induced human Lung parenchyma assessed as inhibition of collagen 3 mRNA expression at 4.1 uM incubated upto 7 days by qRT-PCR analysis; type: functional; settings: time <= 7.0 day; outline: as §2
Heart [16] = assay: Cardiotoxicity in Langendorff-perfused Sprague-Dawley rat heart assessed as effect on QRS interval time at 0.1 uM by ECG analysis (reference value: 15.2 +/-0.2 milliseconds); type: toxicity, tissue-based
Heart [17] = assay: Cardiotoxicity in Langendorff-perfused Sprague-Dawley rat heart assessed as effect on HR at 10 uM by ECG analysis (reference value: 235.7 +/-8.3 bpm); type: toxicity, tissue-based
[18] = Mutagenecity in Salmonella typhimurium TA98 in presence of S9 fraction at 1 to 75 uM incubated for 90 mins by Ames test; type: toxicity, subcellular; settings: salmonella enterica subsp. enterica serovar typhimurium, s9, 1.5 h, dose 1-75 µM
[19] = Toxicity in zebra fish embryo assessed as mild cardiac edema at 100 uM […]; parameters: species or system Danio rerio; settings: zebrafish
Outline: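 Wildtype Tübingen zebrafish larvae reared at 28.5 °C (14 h light/10 h dark) in embryo medium with methylene blue. From 3 days old, exposed for 2 days to 1, 10, 25, 50 or 100 µM in embryo medium, or 0.1% DMSO vehicle. 4 larvae per well in 400 µL, 8 larvae per group. Larvae scored for swim bladder inflation and cardiac edema.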

Heart [20] = assay: Cardiotoxicity in Langendorff-perfused Sprague-Dawley rat heart assessed as effect on PQ interval time at 1 uM by ECG analysis (reference value: 43.6 +/-2.5 milliseconds); type: toxicity, tissue-based
Heart [21] = assay: Cardiotoxicity in Langendorff-perfused Sprague-Dawley rat heart assessed as effect on QTc interval time at 0.01 uM by ECG analysis (reference value: 150.5 +/-5.5 milliseconds); type: toxicity, tissue-based
NIH3T3 [22] = assay: Cytotoxicity in mouse NIH3T3 cells assessed as reduction in cell viability at 25 uM incubated for 24 hrs by neutral red uptake method based UV/visible spectrophotometer analysis; type: toxicity; settings: nih3t3, 24 h
Outline: (§3)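 NIH3T3 mouse fibroblasts grown in DMEM with 10% FCS, L-glutamine/pen-strep and non-essential amino acids (37 °C, 5% CO2). Exposed 24 h to compound diluted from a DMSO stock into medium. Viability measured by Neutral Red uptake: 3 h in NR medium, then acetic acid/ethanol desorb, absorbance at 540 nm. Student's t-test, p<0.05.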

Heart [23] = assay: Cardiotoxicity in Langendorff-perfused Sprague-Dawley rat heart assessed as effect on PQ interval time at 0.01 uM by ECG analysis (reference value: 43.6 +/-2.5 milliseconds); type: toxicity, tissue-based
NIH3T3 [24] = assay: Cytotoxicity in mouse NIH3T3 cells assessed as reduction in cell viability at 50 uM incubated for 24 hrs by neutral red uptake method based UV/visible spectrophotometer analysis; type: toxicity; settings: nih3t3, 24 h; outline: as §3
NIH3T3 [25] = assay: Cytotoxicity in mouse NIH3T3 cells assessed as reduction in cell viability at 15 uM incubated for 24 hrs by neutral red uptake method based UV/visible spectrophotometer analysis; type: toxicity; settings: nih3t3, 24 h; outline: as §3
Heart [26] = assay: Cardiotoxicity in Langendorff-perfused Sprague-Dawley rat heart assessed as effect on QT interval time at 1 uM by ECG analysis (reference value: 76.2 +/-2.9 milliseconds); type: toxicity, tissue-based
Heart [27] = assay: Cardiotoxicity in Langendorff-perfused Sprague-Dawley rat heart assessed as effect on QRS interval time at 1 uM by ECG analysis (reference value: 15.2 +/-0.2 milliseconds); type: toxicity, tissue-based
Heart [28] = assay: Cardiotoxicity in Langendorff-perfused Sprague-Dawley rat heart assessed as effect on HR at 0.01 uM by ECG analysis (reference value: 235.7 +/-8.3 bpm); type: toxicity, tissue-based

## CN1CCC2(CC1)c1ccccc1N(Cc1ccc(C(=O)NO)cc1)C2c1ccccc1F (racemic)
[1]
  t1/2: 51.68 min

## CC1(C)c2ccccc2N(Cc2ccc(C(=O)NO)cc2)C1c1cccnc1 (racemic)
Heart [2]
  Time: 78.3 ms
NIH3T3 [3]
  Activity: 53%
Heart [4]
  Activity: 235.4 bpm
Heart [5]
  Time: 15.6 ms
NIH3T3 [6]
  Activity: 98%
Heart [7]
  Time: 253.7 ms
Heart [8]
  Time: 145.3 ms
Heart [9]
  Time: 78 ms
Homo sapiens [10]
  Activity: Active
Heart [11]
  Time: 78.1 ms
Homo sapiens [12]
  Activity: Active
[13]
  Activity: Non-Toxic
Heart [14]
  Time: 150.8 ms
Homo sapiens [15]
  Activity: Active
Heart [16]
  Time: 15.4 ms
Heart [17]
  Activity: 207.9 bpm
[18]
  Activity: Non-Toxic
[19]
  Activity: Toxic
Heart [20]
  Time: 44.5 ms
Heart [21]
  Time: 154.6 ms
NIH3T3 [22]
  Activity: 87%
Heart [23]
  Time: 44.1 ms
NIH3T3 [24]
  Activity: 71%
NIH3T3 [25]
  Activity: 94%
Heart [26]
  Time: 76.4 ms
Heart [27]
  Time: 15.8 ms
Heart [28]
  Activity: 235.4 bpm
